Data set [1] concerns patients with advanced solid tumors. The data set is described as follows: Phase I safety and tolerability: AEs, SAEs, DLTs. In kind it is in vivo, human.
The nature of data set [2]: Plasma pharmacokinetics of AZD8186 and metabolite M1. It is filed as in vivo, human. The following applies: for Effect of the combination partner on the PK of AZD8186 (Cmax, AUC): drug–drug interaction analysis versus AZD8186 monotherapy.
Data set [3] has as its system pAKT (S473), pAKT (T308), pGSK3β. The data set is described as follows: PD biomarkers of PI3Kβ inhibition in platelet-rich plasma. In kind it is in vivo, human. The following applies: pooled 60-mg and 120-mg BID monotherapy cohorts.
Data set [4] concerns pAKT (S473) and pPRAS40. The data set is described as follows: IHC of paired tumor biopsies. As to conditions: six patients, 120-mg BID monotherapy dose expansion. It is filed as in vivo, human. The gist of the method:
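Paired fresh biopsies from patients with PTEN-deficient/mutated mCRPC or TNBC, taken at screening and in week 2 after ≥3 consecutive dosing days (preferably 2–4 h post-dose; days 11 or 12 on 5:2, days 11–14 continuous). IHC for pAKT (S473) and pPRAS40 on three non-consecutive sections. Digital image analysis scored membranous pAKT and cytosolic pPRAS40 intensity as H-scores, with percent change from baseline.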

Data set [5] deals with advanced solid tumors. The data set is described as follows: Tumor response by RECIST 1.1. It is filed as in vivo, human. The gist of the method:
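Imaging at baseline and every 6 weeks (every 12 weeks for mCRPC) until discontinuation or consent withdrawal. Patients with measurable disease were classed as complete response, partial response, stable disease or progressive disease under RECIST 1.1. Results were summarised descriptively, with percent change from baseline in target lesions.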

The test system of data set [6] is PI3Kβ. The following applies: cited from earlier work.
The mark [7] stands for this setting: non-prostate cancer, dose finding.
[8] abbreviates: combined with AZD8186, dose expansion.
Setting [9] is: combined with AZD8186, dose finding.

Usually half-life stands for the time needed for the level to fall by half in the phase considered. As usually defined, the IC50 is the midpoint of a concentration-inhibition curve.

Entries after “also recorded” stand apart in the source; their conditions may differ.

For `C[C@@H](Nc1cc(F)cc(F)c1)c1cc(C(=O)N(C)C)cc2c(=O)cc(N3CCOCC3)oc12` [AZD8186, (R)-8-(1-(3,5-difluorophenylamino)ethyl)-N,N-dimethyl-2-morpholino-4-oxo-4H-chromene-6-carboxamide], in data set [1] (dose expansion), the “Any AE” value is reported as 19 (95.0) n (%), the “Any AE causally related to AZD8186 only” value is given as 11 (55.0) n (%), the “Any AE leading to discontinuation of AZD8186” value was 1 (5.0) n (%) and the “Any AE leading to dose modification of AZD8186” value is given as 0 n (%). In data set [1] (dose expansion), the “Any SAE (including deaths)” value is given as 4 (20.0) n (%); the “Any SAE (including deaths), causally related to AZD8186 only” value is given as 2 (10.0) n (%); the “Any SAE causing discontinuation of AZD8186” value is 0 n (%); the “Any SAE causing discontinuation of AZD8186, causally related to AZD8186 only” value is reported as 0 n (%). For the same compound, in data set [1] (dose expansion), the “Any grade ≥3 AE” value is 8 (40.0) n (%), the “Any grade ≥3 AE causally related to AZD8186 only” value is listed as 3 (15.0) n (%), the Death is given as 0 n (%) and the “Death causally related to AZD8186 only” value is recorded as 0 n (%). Also, in data set [1] (dose expansion), the “Dose interruption of AZD8186, patients” value was 35.0% and the “Dose reduction of AZD8186, patients” value is given as “No dose reductions”. Besides, in data set [1] (dose finding), the “Anemia, grade ≥3 causally related AE, patients” value was found to be 4.8%; the “Any AE” value is listed as 63 (100.0) n (%); the “Any AE causally related to AZD8186 only” value is 55 (87.3) n (%); the “Any AE leading to discontinuation of AZD8186” value is listed as 11 (17.5) n (%). For the same compound, in data set [1] (dose finding), the “Any AE leading to dose modification of AZD8186” value was 10 (15.9) n (%); the “Any SAE (including deaths)” value was 23 (36.5) n (%); the “Any SAE (including deaths), causally related to AZD8186 only” value is reported as 10 (15.9) n (%); the “Any SAE causing discontinuation of AZD8186” value was 6 (9.5) n (%). In data set [1] (dose finding), the “Any SAE causing discontinuation of AZD8186, causally related to AZD8186 only” value is 5 (7.9) n (%); the “Any grade ≥3 AE” value is reported as 39 (61.9) n (%); the “Any grade ≥3 AE causally related to AZD8186 only” value was 20 (31.7) n (%); the “Aspartate aminotransferase increase, grade ≥3 causally related AE, patients” value was determined as 4.8%. Besides, in data set [1] (dose finding), the “Colitis, grade ≥3 causally related AE, patients” value is 4.8%; the Death is recorded as 0 n (%); the “Death causally related to AZD8186 only” value is on record as 0 n (%); the “Diarrhea, AE causally related to AZD8186, patients” value stood at 41.3%. Further, in data set [1] (dose finding), the “Fatigue, AE causally related to AZD8186, patients” value is 22.2%; the “Hypophosphatemia, grade ≥3 causally related AE, patients” value is listed as 4.8%; the “Maculo-papular rash, grade ≥3 causally related AE, patients” value was determined as 4.8%; the “Nausea, AE causally related to AZD8186, patients” value came out at 27.0%. In data set [1] (dose finding), the “Vomiting, AE causally related to AZD8186, patients” value is listed as 23.8%. In data set [1] (dose finding, whole arm), the “Dose interruption of AZD8186, patients” value was 49.2%; the “Dose interruption of AZD8186 related to AEs, patients” value came to 38.1%; the “Dose reduction of AZD8186, patients” value came out at 17.5%. Besides, the Tolerability entry in data set [1] (monotherapy dose expansion, 60-mg BID (5:2) and 120-mg BID (continuous)) was “well tolerated”. Besides, the “Patients who experienced a DLT” value in data set [1] (monotherapy dose finding, 53 evaluable for DLTs) is recorded as 7.5%. Further, the half-life in data set [2] (human, plasma, oral, terminal elimination half-life, overall range, after a single dose) was in the range of 1.4 to 13.8 h. Also, in data set [2] (in vivo), the “Effect on the PK of abiraterone acetate” value is recorded as “little effect”. The “Cmax and AUC versus dose” value in data set [2] (single- and multiple-dose administration) is “dose proportional; also recorded: increased with dose”. Besides, in data set [3], the “pAKT (S473), pAKT (T308), and pGSK3β in platelet-rich plasma” value is on record as “Substantial reductions”. For the same compound, in data set [4], the “Patients with substantial reduction in pAKT (S473) membrane fraction” value is recorded as “all six patients” and the “Patients with substantial reduction in pPRAS40” value is given as “five of the six patients”. Besides, the “Duration of RECIST 1.1 partial response” value in data set [5] (dose finding) amounted to 372 days. In addition, in data set [5] (setting [7]), the “RECIST 1.1 best objective response stable disease, patients” value stood at 38.9% and the “RECIST 1.1 disease progression, patients” value is listed as 55.6%. The “RECIST 1.1 confirmed partial response, patients” value in data set [5] (non-prostate cancer, dose finding (120-mg BID; 2:5)) is on record as 5.6%. The “RECIST 1.1 disease progression, patients” value in data set [5] (prostate cancer, dose expansion) was found to be 25.0%. Further, in data set [5] (prostate cancer, dose finding), the “RECIST 1.1 best objective response stable disease, patients” value is listed as 37.5% and the “RECIST 1.1 disease progression, patients” value was determined as 62.5%. In addition, in data set [6], the IC50 is 4 nM.

Consider `CC(=O)O[C@H]1CC[C@@]2(C)C(=CC[C@@H]3[C@@H]2CC[C@]2(C)C(c4cccnc4)=CC[C@@H]32)C1` [Abiraterone acetate, abiraterone acetate, reference compound], for which, in data set [1] (setting [8]), the “Dose interruption of the combination partner, patients” value is reported as 72.2% and the “Dose reduction of the combination partner, patients” value is recorded as 33.3%. Further, in data set [1] (setting [9]), the “Dose interruption of the combination partner, patients” value is recorded as 56.3% and the “Dose reduction of the combination partner, patients” value was determined as 18.8%. Also, in data set [2], the “Effect of the combination partner on the PK of AZD8186 (Cmax, AUC)” value is “little or no effect”.

For the compound `CNC(=O)c1cccc(-c2ccc3c(N4CCOC[C@@H]4C)nc(N4CCOC[C@@H]4C)nc3n2)c1` [Vistusertib, vistusertib, reference compound], in data set [1] (setting [9]), the “Dose interruption of the combination partner, patients” value came to 60.0% and the “Dose reduction of the combination partner, patients” value was found to be 23.3%. In addition, in data set [2], the “Effect of the combination partner on the PK of AZD8186 (Cmax, AUC)” value is on record as “not affected”.

With `C[C@]12C=CC(=O)C=C1CC[C@@H]1[C@@H]2C(=O)C[C@@]2(C)[C@H]1CC[C@]2(O)C(=O)CO` [prednisone, reference compound], the “Dose interruption of the combination partner, patients” value in data set [1] (setting [8]) stood at 77.8%; in data set [1] (setting [9]) it was 56.3%. Further, the “Dose reduction of the combination partner, patients” value in data set [1] (setting [8]) stood at 22.2%; in data set [1] (setting [9]) it was 18.8%.

The record behind these values is publication PMC9662946 (Clinical Cancer Research, 2022).
